Active and inactive are the calls of the source. The rule behind the calls is not given here.
Assays:
HT-29 [1] = assay: Inhibition of Wnt signaling in human HT29 cells assessed as inhibition of beta-catenin-mediated Tcf/Lef transcriptional activity after 24 hrs by dual luciferase reporter gene assay relative to control; type: cell-based; details: HT-29, 24 h
HT-29 [2] = assay: Antiproliferative activity against human HT-29 cells after 72 hrs by MTT assay; type: functional; details: HT-29, 72 h
How it was run: (§1)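 Cells grown in DMEM with 10% FBS, penicillin G, streptomycin and L-glutamine, seeded 7 x 10^3 per well, left 24 h, then exposed to scalar concentrations in complete medium for 72 h at 37 °C, 5% CO2. Viability read by MTT; IC50 taken as the concentration giving 50% inhibition of proliferation.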

LoVo = assay: Antiproliferative activity against human LoVo cells after 72 hrs by MTT assay; type: functional; how it was run: as §1
HepG2 = assay: Antiproliferative activity against human HepG2 cells after 72 hrs by MTT assay; type: functional; details: HepG2, 72 h; how it was run: as §1
A549 = assay: Antiproliferative activity against human A549 cells after 72 hrs by MTT assay; type: functional; details: A549, 72 h; how it was run: as §1
HT-29 [3] = assay: Inhibition of Wnt signaling in human HT29 cells assessed as inhibition of beta-catenin-mediated Tcf/Lef transcriptional activity at 25 uM after 24 hrs by dual luciferase reporter gene assay relative to control; type: cell-based
How it was run: (§2)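 HT-29 cells (1.4 x 10^4) were co-transfected with 1 µg BAT-LUX, which carries 7 TCF sites and the siamois promoter driving firefly luciferase, plus 1 µg Renilla vector. Cells were then treated at 37 °C for 24 h, with or without the GSK-3β inhibitor LiCl. Dual-Glo readout; values are the mean firefly/Renilla ratio.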

HT-29 [4] = assay: Inhibition of Wnt signaling in human HT29 cells assessed as inhibition of beta-catenin-mediated Tcf/Lef transcriptional activity at 25 uM after 24 hrs by dual luciferase reporter gene assay relative to control in presence of GSK-3beta inhibitor LiCl; type: cell-based; how it was run: as §2
HT-29 [5] = assay: Inhibition of Wnt/beta-catenin signaling in human HT29 cells assessed as […] in axin2 mRNA expression at 25 uM after 24 hrs by quantitative real-time PCR assay; type: cell-based
How it was run: (§3)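 Total RNA was extracted with TRIzol from HT-29 cells treated for 24 h. Transcripts were measured by real-time RT-PCR with GUS as the reference gene, and expression was expressed relative to untreated cells.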

HT-29 [6] = assay: Inhibition of Wnt signaling in human HT29 cells assessed as beta-catenin dephosphorylation at S33/37/T41 residues at 25 uM after 24 hrs by Western blot analysis; type: cell-based
How it was run: (§4)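 After 24 h exposure, HT-29 cells were washed in cold PBS, lysed on ice for 30 min and cleared at 15 000 g, 4 °C. 10 µg protein was run on 12% SDS-PAGE and transferred to PVDF. Blots were probed with specific primary antibodies, then peroxidase-labelled secondaries, and developed by ECL. β-actin re-probing served as the loading control.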

HT-29 [7] = assay: Inhibition of Wnt/beta-catenin signaling in human HT29 cells assessed as GSK3-beta dephosphorylation at Ser21/Ser9 residues at 25 uM after 24 hrs by Western blot analysis; type: cell-based; how it was run: as §4
HT-29 [8] = assay: Inhibition of Wnt/beta-catenin signaling in human HT29 cells assessed as […] protein level at 25 uM after 24 hrs by Western blot analysis; type: cell-based; how it was run: as §4
HT-29 [9] = assay: Inhibition of Wnt signaling in human HT29 cells assessed as increase in cytoplasmic beta-catenin at 25 uM after 24 hrs by fluorescence microscopy; type: cell-based
How it was run: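 Cells were fixed in cold 4% formaldehyde for 15 min and stained with anti-β-catenin (mouse, 1:50), then an Alexa-conjugated secondary, with DAPI counterstain. Images were taken on a video-confocal microscope with a 60x objective.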

HT-29 [10] = assay: Inhibition of Wnt/beta-catenin signaling in human HT29 cells assessed as downregulation of cyclin D1 protein expression at 25 uM after 24 hrs by Western blot analysis; type: cell-based; how it was run: as §4
HT-29 [11] = assay: Inhibition of Wnt/beta-catenin signaling in human HT29 cells assessed as increase in p21 protein expression at 25 uM after 24 hrs by Western blot analysis; type: cell-based; how it was run: as §4
HT-29 [12] = assay: Inhibition of Wnt/beta-catenin signaling in human HT29 cells assessed as downregulation of cyclin B1 protein expression at 25 uM after 24 hrs by Western blot analysis; type: cell-based; how it was run: as §4
HT-29 [13] = assay: Inhibition of Wnt/beta-catenin signaling in human HT29 cells assessed as increase in phosphorylated c-myc level at 25 uM after 24 hrs by Western blot analysis; type: cell-based; how it was run: as §4
HT-29 [14] = assay: Inhibition of Wnt/beta-catenin signaling in human HT29 cells assessed as decrease in TCF4 mRNA expression at 25 uM after 24 hrs by quantitative real-time PCR assay; type: cell-based; how it was run: as §3
HT-29 [15] = assay: Inhibition of Wnt/beta-catenin signaling in human HT29 cells assessed as effect on c-myc mRNA expression at 25 uM after 24 hrs by quantitative real-time PCR assay; type: cell-based; how it was run: as §3
HT-29 [16] = assay: Cell cycle arrest in human HT-29 cells assessed as accumulation of cells at G1 phase at 25 uM after 24 hrs by flow cytometry; type: functional, cell-based
How it was run: (§5)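 Exponentially growing HT-29 cells (1.5 × 10^5) were treated with the compounds for 24 h, then collected and fixed in ice-cold 70% ethanol. Fixed cells were treated with lysis buffer holding RNase A and 0.1% Triton X-100, stained with PI and analysed for DNA content by flow cytometry.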

HT-29 [17] = assay: Cell cycle arrest in human HT-29 cells assessed as reduction of cells in S phase at 25 uM after 24 hrs by flow cytometry; type: functional, cell-based; how it was run: as §5
HT-29 [18] = assay: Cell cycle arrest in human HT-29 cells assessed as reduction of cells in G2/M phase at 25 uM after 24 hrs by flow cytometry; type: functional, cell-based; how it was run: as §5
Danio rerio [19] = organism: Danio rerio; assay: Toxicity in zebrafish larvae assessed as mortality at 5 to 25 uM treated for 7 days; type: organism-based; details: in vivo, 168 h
How it was run: (§6)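 Wild-type zebrafish larvae raised under standard conditions were exposed to compounds dissolved in E3 medium. The medium containing compound was renewed every day for 7 days. The read-out was survival rate (mortality) at the end of exposure.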

Danio rerio [20] = organism: Danio rerio; assay: Toxicity in zebrafish larvae assessed as mortality at 1 uM treated for 7 days; type: organism-based; details: in vivo, 168 h; how it was run: as §6
[21] = Antiproliferative activity against human fibroblasts after 72 hrs by MTT assay; type: cell-based, Fibroblast

SMILES	IC50 (HT-29 [1]) [µM]	GI50 (HT-29 [2]) [µM]	GI50 (LoVo) [µM]	GI50 (HepG2) [µM]	GI50 (A549) [µM]	inhibition (HT-29 [3])	inhibition (HT-29 [4])	inhibition (HT-29 [5])	further results
O=C1[C@H](Cc2ccc(O)cc2)N2C(=O)CCN(C(=O)NCc3ccccc3)[C@H]2CN1Cc1cccc2ccccc12	18.7	17.2	15.6	12.7	6.1	Active	Active	Active	
CC(C)Cn1c(SCc2ccccc2)nc(N)cc1=O	30.7	> 100	68	77	83.3				
CC(=O)Nc1cc(=O)n(CC(C)C)c(SCc2ccccc2)n1	43	68.4	58.5	67.6	46.4				
COc1cc(OC)n2cc(-c3ccc(N)cc3)nc2n1	14.3	> 100	> 100	> 100	> 100				
Cc1ccc2nc(-c3ccc(NCc4ccccc4)cc3)cn2c1	11.1	8.8		> 100	56.1	Active	Active	Active	inhibition (HT-29 [6]): Active; inhibition (HT-29 [7]): inactive; inhibition (HT-29 [8]): Active; inhibition (HT-29 [10]): Active; inhibition (HT-29 [11]): Active; inhibition (HT-29 [12]): Active; inhibition (HT-29 [13]): Active; inhibition (HT-29 [14]): Active; inhibition (HT-29 [15]): inactive; Activity (HT-29 [16]): inactive; Activity (HT-29 [17]): inactive; Activity (HT-29 [18]): inactive; Activity (Danio rerio [19]): Toxic; Activity (Danio rerio [20]): Non-toxic; GI50 at 72 h [21]: > 100 µM

More lines, main results first:

IC50 (HT-29 [1]) [µM]	GI50 (HT-29 [2]) [µM]	GI50 (LoVo) [µM]	GI50 (HepG2) [µM]	GI50 (A549) [µM]	SMILES	inhibition (HT-29 [3])	inhibition (HT-29 [4])	inhibition (HT-29 [5])	further results
34.6	> 100	> 100	> 100	> 100	COc1cc(OC)n2cc(-c3ccc(NCc4ccccc4)cc3)nc2n1				
54.3	100	84.9	97.8	> 100	Nc1cc(=O)n(Cc2ccccc2)c(SCc2ccccc2)n1				
9.7	> 100	90.7	> 100	> 100	Cc1ccc2nc(-c3ccc(NC(=O)c4ccccc4C(=O)O)cc3)cn2c1	Active	Active	Active	inhibition (HT-29 [6]): Active; inhibition (HT-29 [7]): inactive; inhibition (HT-29 [8]): Active; inhibition (HT-29 [9]): Active
> 100	> 100			> 100	Cc1ccn2cc(-c3ccc(NC(=O)c4ccccc4C(=O)O)cc3)nc2c1				
16.1	> 100	74.9	> 100	71	Cc1cc(OCc2ccccc2)n2cc(-c3ccc([N+](=O)[O-])cc3)nc2n1				
72.2	> 100	> 100	> 100	> 100	CNc1ccc(-c2cn3c(OC)cc(OC)nc3n2)cc1				
19.5	37.6			60	Cc1ccc2nc(-c3ccc(N(Cc4ccccc4)Cc4ccccc4)cc3)cn2c1				
10.4	90.1	87.6	> 100	38.9	Cc1cc(O)n2cc(-c3ccc([N+](=O)[O-])cc3)nc2n1	Active	Active	Active	inhibition (HT-29 [7]): inactive; inhibition (HT-29 [8]): Active; inhibition (HT-29 [10]): Active; inhibition (HT-29 [11]): Active; inhibition (HT-29 [12]): Active; inhibition (HT-29 [13]): Active; inhibition (HT-29 [14]): Active; inhibition (HT-29 [15]): inactive; inhibition (HT-29 [9]): Active; Activity (HT-29 [16]): inactive; Activity (HT-29 [17]): inactive; Activity (HT-29 [18]): inactive; GI50 at 72 h [21]: > 100 µM
